Measured values published in ChEMBL document CHEMBL3611968, “Reengineered tricyclic anti-cancer agents” (Bioorg Med Chem, 2015).
The source made the active and inactive calls. The rule behind the calls is not given here.

System: NCI-H1650
Experiment: Cytotoxicity against human NCI-H1650 cells assessed as growth inhibition after 48 hrs by MTT assay
Assay type: functional
Outline: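 H1650 cells were exposed to drug for 48 h at five concentrations bracketing 1–40 μM in 10 μM steps, with MTT read-out. GI50 is given only where the data form a sigmoidal dose response.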

SMILES: O=S(=O)(CCCN1c2ccccc2CCc2ccc(Cl)cc21)c1ccc(OC(F)(F)F)cc1
- GI50: inactive

SMILES: O=S(=O)(NC1CCC2(OC1)c1ccccc1CCc1ccccc12)c1ccc(OC(F)(F)F)cc1 (stereo unspecified)
- GI50 (NCI-H1650, 48 h): 13 µM

SMILES: CN(C)CCCN1c2ccccc2Sc2ccc(Cl)cc21 [CHLORPROMAZINE]
- GI50 (NCI-H1650, 48 h): 30.3 µM

SMILES: O=S(=O)(NCCCN1c2ccccc2CCc2ccc(Cl)cc21)c1ccccc1
- GI50 (NCI-H1650, 48 h): 25 µM

SMILES: CN(C)CCC=C1c2ccccc2COc2ccccc21 [DOXEPIN]
- GI50 (NCI-H1650, 48 h): > 40 µM

SMILES: O=S(=O)(NCCCN1c2ccccc2CCc2ccccc21)c1cnc(Cl)c(Br)c1
- GI50 (NCI-H1650, 48 h): > 40 µM

SMILES: O=S(=O)(NCCCN1c2ccccc2CCc2ccc(Cl)cc21)c1ccc(Cl)cc1F
- GI50 (NCI-H1650, 48 h): 20.8 µM

SMILES: O=S(=O)(NCCCCN1c2ccccc2CCc2ccc(Cl)cc21)c1ccc(Cl)cc1
- GI50: inactive

SMILES: O=S(=O)(NCCCN1c2ccccc2OCc2cccnc21)c1ccc(Cl)cc1
- GI50 (NCI-H1650, 48 h): > 40 µM

SMILES: COC(=O)NCCN1c2ccccc2Sc2ccc(Cl)cc21
- GI50: inactive

SMILES: O=S(=O)(NCCCN1c2ccccc2CCc2ccccc21)c1ccc(-n2cccn2)cc1
- GI50 (NCI-H1650, 48 h): > 40 µM

SMILES: O=S(=O)(NCCCN1c2ccccc2CCc2ccccc21)C(F)(F)F
- GI50: inactive

SMILES: O=S(=O)(NCCCN1c2ccccc2CCc2ccc(Cl)cc21)c1ccc(Cl)cc1Cl
- GI50: inactive

SMILES: O=S(=O)(NCCCN1c2ccccc2CCc2ccccc21)N1CCOCC1
- GI50: inactive

SMILES: CC(CNS(=O)(=O)c1ccc(OC(F)(F)F)cc1)CN1c2ccccc2CCc2ccccc21 (stereo unspecified)
- GI50 (NCI-H1650, 48 h): 20 µM

SMILES: COc1ccc(S(=O)(=O)NCCCN2c3ccccc3Sc3ccc(Cl)cc32)cc1
- GI50 (NCI-H1650, 48 h): > 40 µM
